Converted amounts (≈) assume the structure as drawn.
Key:
[1] = Inhibition of wild type Staphylococcus aureus RNA polymerase assessed as reduction in RNA product formation
[2] = Inhibition of RIF-resistant Staphylococcus aureus RNA polymerase RpoB H481Y mutant assessed as reduction in RNA product formation
Staphylococcus aureus [3] = assay: Antimicrobial activity against Staphylococcus aureus isogenic forms expressing gyrA S84L mutant; type: functional
Staphylococcus aureus [4] = assay: Antimicrobial activity against wild type Staphylococcus aureus; type: functional
Staphylococcus aureus [5] = assay: Antimicrobial activity against Staphylococcus aureus isogenic forms expressing parC S80F mutant; type: functional
Procedure, shortened: (§1)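 MIC (μg/mL) on otherwise isogenic derivatives of S. aureus ATCC 29213 that carry the rifamycin-resistance allele rpoB H481Y and/or the quinolone-resistance alleles parC S80F and gyrA S84L. The wild-type parent is the reference strain. MICs were determined both by agar dilution and by broth dilution, tested side by side on the same panel.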

Staphylococcus aureus [6] = assay: Antimicrobial activity against Staphylococcus aureus isogenic forms expressing gyrA S84L and parC S80F mutant; type: functional; procedure, shortened: as §1
Staphylococcus aureus [7] = assay: Antimicrobial activity against Staphylococcus aureus isogenic forms expressing rpoB H481Y mutant; type: functional
Staphylococcus aureus [8] = assay: Antimicrobial activity against Staphylococcus aureus isogenic forms expressing rpoB H481Y and gyrA S84L mutant; type: functional
Staphylococcus aureus [9] = assay: Antimicrobial activity against Staphylococcus aureus isogenic forms expressing rpoB H481Y and parC S80F mutant; type: functional; procedure, shortened: as §1
Staphylococcus aureus [10] = assay: Antimicrobial activity against Staphylococcus aureus isogenic forms expressing rpoB H481Y/gyrA S84L/parC S80F mutant; type: functional; procedure, shortened: as §1
Staphylococcus aureus [11] = assay: Antimicrobial activity against methicillin-sensitive Staphylococcus aureus clinical isolates by broth dilution method; type: functional
Staphylococcus aureus [12] = assay: Antimicrobial activity against methicillin-resistant Staphylococcus aureus clinical isolates by broth dilution method; type: functional
[13] = test system: Staphylococcus epidermidis; assay: Antimicrobial activity against methicillin-sensitive Staphylococcus epidermidis clinical isolates by broth dilution method; type: functional
[14] = test system: Staphylococcus epidermidis; assay: Antimicrobial activity against methicillin-resistant Staphylococcus epidermidis clinical isolates by broth dilution method; type: functional
Streptococcus pyogenes = assay: Antimicrobial activity against Streptococcus pyogenes clinical isolates by broth dilution method; type: functional
Streptococcus agalactiae = assay: Antimicrobial activity against Streptococcus agalactiae clinical isolates by broth dilution method; type: functional
Streptococcus pneumoniae = assay: Antimicrobial activity against Streptococcus pneumoniae clinical isolates by broth dilution method; type: functional
Staphylococcus aureus [15] = assay: Antimicrobial activity against methicillin-resistant Staphylococcus aureus 67-0; type: functional
Staphylococcus aureus [16] = assay: Bactericidal activity against methicillin-resistant Staphylococcus aureus 67-0; type: functional
[17] = molecular target: Topoisomerase IV (Staphylococcus aureus) (UniProt P0C1U9+P0C1S7)
[18] = molecular target: DNA gyrase (Staphylococcus aureus) (UniProt P0A0K8+P20831)
Staphylococcus aureus [19] = test system: Staphylococcus aureus
[20] = molecular target: DNA topoisomerase 2-alpha (Homo sapiens) (UniProt P11388)
Staphylococcus aureus [21] = assay: Bactericidal activity against methicillin-sensitive Staphylococcus aureus 29213 infected in mouse macrophages assessed as induction of bacterial kill at 4 ug/ml in presence of 4 ug/ml rifampin after 24 hrs; type: functional

`CO[C@H]1/C=C/O[C@@]2(C)Oc3c(C)c(O)c4c(O)c(c(/C=N/N5CCN(C)CC5)c(O)c4c3C2=O)NC(=O)/C(C)=C\C=C\[C@H](C)[C@H](O)[C@@H](C)[C@@H](O)[C@@H](C)[C@H](OC(C)=O)[C@@H]1C` [RIFAMPIN] gave an IC50 [1] of 0.015 µM, an IC50 [2] greater than 25 µM and an MIC (Staphylococcus aureus [3]) of 0.008 µg/mL (≈ 0.00972 µM). For the same compound, the MIC (Staphylococcus aureus [4]) was 0.008 µg/mL (≈ 0.00972 µM), the MIC (Staphylococcus aureus [5]) was 0.008 µg/mL (≈ 0.00972 µM) and the MIC (Staphylococcus aureus [6]) was 0.008 µg/mL (≈ 0.00972 µM). It also gave an MIC (Staphylococcus aureus [7]) greater than 250 µg/mL, an MIC (Staphylococcus aureus [8]) greater than 250 µg/mL and an MIC (Staphylococcus aureus [9]) greater than 250 µg/mL. The MIC (Staphylococcus aureus [10]) was greater than 250 µg/mL, the MIC50 (Staphylococcus aureus [11]) was 0.015 µg/mL (≈ 0.0182 µM) and the MIC90 (Staphylococcus aureus [11]) was 0.015 µg/mL (≈ 0.0182 µM). It also gave an MIC (Staphylococcus aureus [12]) of 0.008 to 4 µg/mL (≈ 0.00972 to 4.86 µM), an MIC50 (Staphylococcus aureus [12]) of 0.015 µg/mL (≈ 0.0182 µM) and an MIC90 (Staphylococcus aureus [12]) of 0.015 µg/mL (≈ 0.0182 µM). The MIC50 [13] was 0.015 µg/mL (≈ 0.0182 µM), the MIC90 [13] was 0.015 µg/mL (≈ 0.0182 µM) and the MIC [14] was “>=0.004 - 4 ug ml-1”. It also gave an MIC50 ([14]; Staphylococcus epidermidis) of 0.015 µg/mL (≈ 0.0182 µM), an MIC90 ([14]; Staphylococcus epidermidis) greater than 4 µg/mL and an MIC50 (Streptococcus pyogenes) of 0.06 µg/mL (≈ 0.0729 µM). For the same compound, the MIC90 (Streptococcus pyogenes) was 0.12 µg/mL (≈ 0.146 µM), the MIC (Streptococcus agalactiae) was 0.03 to 2 µg/mL (≈ 0.0365 to 2.43 µM) and the MIC50 (Streptococcus agalactiae) was 0.12 µg/mL (≈ 0.146 µM). The MIC90 (Streptococcus agalactiae) was 0.12 µg/mL (≈ 0.146 µM), the MIC (Streptococcus pneumoniae) was 0.12 to 1 µg/mL (≈ 0.146 to 1.22 µM) and the MIC50 (Streptococcus pneumoniae) was 0.25 µg/mL (≈ 0.304 µM). It also gave an MIC90 (Streptococcus pneumoniae) of 0.25 µg/mL (≈ 0.304 µM), an MIC (Staphylococcus aureus [15]) of 0.008 µg/mL (≈ 0.00972 µM) and an MBC (Staphylococcus aureus [16]) of 2 µg/mL (≈ 2.43 µM).
In the case of `COc1c(N2CCNC(C)C2)c(F)cc2c(=O)c(C(=O)O)cn(C3CC3)c12` (stereo not given) [GATIFLOXACIN], the MIC (Staphylococcus aureus [3]) is reported as 0.12 µg/mL (≈ 0.32 µM), the MIC (Staphylococcus aureus [4]) is reported as 0.06 µg/mL (≈ 0.16 µM) and the MIC (Staphylococcus aureus [5]) is reported as 0.25 µg/mL (≈ 0.666 µM). For the same compound, the MIC (Staphylococcus aureus [6]) was 8 µg/mL (≈ 21.3 µM), the MIC (Staphylococcus aureus [7]) was 0.06 µg/mL (≈ 0.16 µM) and the MIC (Staphylococcus aureus [8]) was 0.12 µg/mL (≈ 0.32 µM). The MIC (Staphylococcus aureus [9]) was 0.25 µg/mL (≈ 0.666 µM), the MIC (Staphylococcus aureus [10]) was 8 µg/mL (≈ 21.3 µM) and the CC50 [17] was 0.2 µM. It also gave a CC50 [18] of 0.7 µM, a CC50 (Staphylococcus aureus [19]) of 13 µM and a CC50 [20] greater than 150 µM.
Work on `O=C(O)c1cn(C2CC2)c2cc(N3CCNCC3)c(F)cc2c1=O` [CIPROFLOXACIN] yielded an MIC (Staphylococcus aureus [5]) of 2 µg/mL (≈ 6.04 µM), an MIC (Staphylococcus aureus [9]) of 2 µg/mL (≈ 6.04 µM) and an MBC (Staphylococcus aureus [16]) of 16 µg/mL (≈ 48.3 µM). The CC50 [17] was 0.4 µM, the CC50 [18] was 5 µM and the CC50 (Staphylococcus aureus [19]) was 31 µM. For the same compound, the CC50 [20] was greater than 150 µM.
For `COc1c(N2C[C@@H]3CCCN[C@@H]3C2)c(F)cc2c(=O)c(C(=O)O)cn(C3CC3)c12` [MOXIFLOXACIN], the Activity (Staphylococcus aureus [21]) was “<=99.9%”.

Reference: ChEMBL document CHEMBL4425125, “Development of a Dual-Acting Antibacterial Agent (TNP-2092) for the Treatment of Persistent Bacterial Infections” (J Med Chem, 2016)
